Reference: ChEMBL document CHEMBL1126647, “Fluorine-18-labeled progestin ketals: synthesis and target tissue uptake selectivity of potential imaging agents for receptor-positive breast tumors” (J Med Chem, 1993)

Tests used:
[1] = target: T1, Mineralocorticoid receptor (Rattus norvegicus) (UniProt P22199); experiment: Relative binding affinity (RBA) for mineralocorticoid receptor compared to aldosterone
T1 sequence (whole entry): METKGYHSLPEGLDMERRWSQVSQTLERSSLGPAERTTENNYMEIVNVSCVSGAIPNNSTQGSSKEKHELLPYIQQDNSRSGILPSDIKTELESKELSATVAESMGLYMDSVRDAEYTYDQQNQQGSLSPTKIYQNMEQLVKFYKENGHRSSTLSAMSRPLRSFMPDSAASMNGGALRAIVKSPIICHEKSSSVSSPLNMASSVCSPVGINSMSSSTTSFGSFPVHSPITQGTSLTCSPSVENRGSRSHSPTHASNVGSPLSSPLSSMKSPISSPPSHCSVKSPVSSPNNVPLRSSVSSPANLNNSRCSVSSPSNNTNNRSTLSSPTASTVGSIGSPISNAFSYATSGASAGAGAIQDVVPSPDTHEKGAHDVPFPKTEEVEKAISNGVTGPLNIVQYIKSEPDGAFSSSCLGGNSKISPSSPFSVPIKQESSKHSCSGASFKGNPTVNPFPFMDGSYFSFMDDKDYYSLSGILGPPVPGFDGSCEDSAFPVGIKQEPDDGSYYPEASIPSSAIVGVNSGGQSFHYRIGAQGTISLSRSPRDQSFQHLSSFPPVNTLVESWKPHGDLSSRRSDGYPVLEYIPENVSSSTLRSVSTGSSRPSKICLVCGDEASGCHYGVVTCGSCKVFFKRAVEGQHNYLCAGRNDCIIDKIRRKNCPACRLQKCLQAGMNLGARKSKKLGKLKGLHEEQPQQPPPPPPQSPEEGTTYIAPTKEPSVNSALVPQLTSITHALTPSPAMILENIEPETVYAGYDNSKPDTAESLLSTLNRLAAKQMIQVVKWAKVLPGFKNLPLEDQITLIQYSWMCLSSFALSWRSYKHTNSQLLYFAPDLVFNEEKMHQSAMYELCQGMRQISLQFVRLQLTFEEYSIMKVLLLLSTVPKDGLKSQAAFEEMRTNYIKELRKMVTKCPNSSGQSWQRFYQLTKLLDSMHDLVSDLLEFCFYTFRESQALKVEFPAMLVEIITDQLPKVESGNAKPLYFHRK

[2] = target: T2, Progesterone receptor (Rattus norvegicus) (UniProt Q63449); experiment: Tissue distribution in uterus/muscle 3 hr after [18F]4 injection into estrogen-primed immature rats; type: functional, tissue-based
T2 sequence (whole entry): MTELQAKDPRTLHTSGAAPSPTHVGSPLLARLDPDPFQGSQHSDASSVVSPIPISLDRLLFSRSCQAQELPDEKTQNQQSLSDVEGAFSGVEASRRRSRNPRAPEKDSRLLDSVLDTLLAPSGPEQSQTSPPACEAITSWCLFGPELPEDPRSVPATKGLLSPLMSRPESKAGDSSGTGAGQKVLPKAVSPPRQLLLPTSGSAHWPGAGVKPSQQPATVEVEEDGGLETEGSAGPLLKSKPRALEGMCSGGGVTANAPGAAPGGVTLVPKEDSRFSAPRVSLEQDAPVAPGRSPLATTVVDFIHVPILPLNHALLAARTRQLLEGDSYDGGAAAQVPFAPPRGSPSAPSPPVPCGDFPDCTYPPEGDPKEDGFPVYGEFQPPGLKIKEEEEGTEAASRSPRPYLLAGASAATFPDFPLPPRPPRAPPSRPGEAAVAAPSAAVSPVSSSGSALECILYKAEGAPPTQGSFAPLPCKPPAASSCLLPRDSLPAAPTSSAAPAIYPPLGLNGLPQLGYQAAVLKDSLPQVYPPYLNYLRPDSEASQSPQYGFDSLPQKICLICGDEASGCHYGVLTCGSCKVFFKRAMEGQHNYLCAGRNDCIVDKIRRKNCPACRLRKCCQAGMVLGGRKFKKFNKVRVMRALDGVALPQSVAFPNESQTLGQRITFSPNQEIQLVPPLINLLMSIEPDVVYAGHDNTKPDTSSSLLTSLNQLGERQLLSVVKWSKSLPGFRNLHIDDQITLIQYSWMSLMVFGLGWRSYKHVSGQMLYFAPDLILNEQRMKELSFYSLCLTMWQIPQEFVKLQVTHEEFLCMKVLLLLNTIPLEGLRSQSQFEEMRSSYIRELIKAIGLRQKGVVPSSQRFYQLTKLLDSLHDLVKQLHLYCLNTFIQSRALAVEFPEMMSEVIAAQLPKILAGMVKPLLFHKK
Procedure, shortened: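 Immature female Sprague-Dawley rats (23 days old) were primed with 5 μg estradiol in 20% ethanol/sunflower oil s.c. on two successive days and used 24 h after the last injection. The 18F tracer (51 μCi, specific activity 30 Ci/mmol) in 10% ethanol/saline was given iv in the tail vein under ether anesthesia. Rats were decapitated at 3 h, and organs were weighed and gamma counted. Ratio of %ID/g, n = 5.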

[3] = target: T2, Progesterone receptor (Rattus norvegicus); experiment: Tissue distribution in blood 3 hr after [18F]-4 injection into estrogen-primed immature rats; type: functional, tissue-based
Procedure, shortened: (§1)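 Immature female Sprague-Dawley rats, estradiol-primed (5 μg s.c. in 20% ethanol/sunflower oil, two successive days, used 24 h later). Tracer (30 Ci/mmol) in 10% ethanol/saline was injected iv into the tail vein under ether anesthesia. Animals were decapitated 3 h postinjection; organs weighed and gamma-counted. %ID/g, mean ± SD, n = 5.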

[4] = target: T2, Progesterone receptor (Rattus norvegicus); experiment: Tissue distribution in bone 3 hr after [18F]4 injection into estrogen-primed immature rats; type: functional, tissue-based; conditions: Bone element; procedure, shortened: as §1
[5] = target: T2, Progesterone receptor (Rattus norvegicus); experiment: Tissue distribution in brain 3 hr after [18F]4 injection into estrogen-primed immature rats; type: functional, tissue-based; procedure, shortened: as §1
[6] = target: T2, Progesterone receptor (Rattus norvegicus); experiment: Tissue distribution in fat 1 hr after [18F]4 injection into estrogen-primed immature rats at low dose; type: functional, tissue-based; conditions: Adipose tissue
Procedure, shortened: (§2)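 Estrogen-primed immature female Sprague-Dawley rats (estradiol 5 μg s.c. daily ×2, used 24 h later) were given a reduced tracer dose of 30 μCi in 0.04 mL 10% ethanol/saline, tail vein iv, under ether. Decapitated at 1 h; organs weighed and gamma-counted. Results as %ID/g or uterus/tissue ratio, mean ± SD, n = 5.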

[7] = target: T2, Progesterone receptor (Rattus norvegicus); experiment: Tissue distribution in kidney 1 hr after [18F]4 injection into estrogen-primed immature rats co-injected with uterine uptake blocker ([…]); type: functional, tissue-based
Procedure, shortened: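 Blocking group: estrogen-primed immature female Sprague-Dawley rats (estradiol 5 μg s.c. ×2 days, used 24 h later). ORG 2058 18 μg was co-injected with the tracer dose iv via tail vein, 0.2 mL injection volume in 10% ethanol/saline. Killed 1 h later; tissues weighed and gamma-counted. Results as %ID/g or ratios, mean ± SD, n = 5.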

[8] = target: T2, Progesterone receptor (Rattus norvegicus); experiment: Tissue distribution in liver 1 hr after [18F]4 injection into estrogen-primed immature rats at low dose; type: functional, tissue-based; procedure, shortened: as §2
[9] = target: T2, Progesterone receptor (Rattus norvegicus); experiment: Tissue distribution in muscle 1 hr after [18F]4 injection into estrogen-primed immature rats at normal dose; type: functional, tissue-based
Procedure, shortened: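 Female Sprague-Dawley rats, 23 days old, primed with estradiol 5 μg s.c. in 20% ethanol/sunflower oil on two days and used 24 h later. Under ether, they received 51 μCi tracer (30 Ci/mmol) iv via the tail vein in 0.1 mL 10% ethanol/saline. Killed by decapitation at 1 h; tissues weighed and gamma-counted. Results as %ID/g or tissue ratios, mean ± SD, n = 5.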

[10] = target: T2, Progesterone receptor (Rattus norvegicus); experiment: Tissue distribution in blood 1 hr after [18F]4 injection into estrogen-primed immature rats at low dose; type: functional, tissue-based; procedure, shortened: as §2

SMILES | relative binding affinity (RBA) [1] | uterus/muscle ratio [2] | Injected dose/g [3] | Injected dose/g [4] | Injected dose/g [5] | Injected dose/g [6] | Injected dose/g [7] | Injected dose/g [8] | Injected dose/g [9] | Injected dose/g [10]
CC(=O)[C@@]12O[C@](C)(c3ccc(F)cc3)O[C@@H]1CC1C3CCC4=CC(=O)CC[C@]4(C)C3CC[C@@]12C (stereo not given in full) | 6 | 4.61 | 0.28% | 1.69% | 0.2% | 5.39% | 2.18% | 3.62% | 0.82% | 0.52%
C[C@@]1(c2ccc(F)cc2)O[C@@H]2CC3C4CCC5=CC(=O)CC[C@@H]5C4CC[C@]3(C)[C@]2(C(=O)CO)O1 (stereo not given in full) | 140 | 27.9 | 0.1% | 0.64% | 0.06% | 3.78% | 1.28% | 3.93% | 0.44% | 0.28%
